# FN deposit inh: fibronectin deposition inhibition | 0.086% of 350,000 active | AH1F fibroblasts, Alexa488-fibronectin deposition fluorescence, overnight | AID 743247 | inhibition, % at 12.6 µM;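 active = mean inhibition across replicates of 30% or more, regardless of how many single replicates reach that level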;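 note: positive control wells lacked labelled fibronectin entirely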
#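 material = AH1F fibroblast monolayer depositing Alexa488-labelled fibronectin into matrix | amount = 10000 AH1F cells/well | buffer or medium = DMEM plus 2% serum, read in PBS | incubation = 1 h cell adhesion before compound, then overnight fibronectin incubation | detection = fluorescence at 485 nm excitation, 525 nm emission | evaluation = percent inhibition as loss of matrix-bound fibronectin fluorescence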
# ARNT TACC3 PPI: disruptors of human ARNT/TACC3 interaction; 0.66% of 390,000 active; AlphaScreen His-ARNT PAS-B/GST-TACC3 binding, luminescence; TACC3 fragment carries E629A point mutation; AID 623870; inhibition, % at 9.99 µM; Q9Y6A5;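 active = mean inhibition of replicates at least 50% and at least half of replicates each reaching 50%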;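 note: 0% = complete ARNT plus TACC3 wells and 100% = ARNT alone without TACC3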
# ERp5 inh: blocks human ERp5 reductase activity on insulin. 0.05% of 350,000 active. AID 651711. Q15084. ERp5 insulin aggregation, absorbance 650 nm, 90 min. inhibition, % at 9.99 µM;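 active = mean replicate inhibition above about 25%, with every replicate also reaching it, limit read from the data, passing the limit was not always enough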
# AF4-AF9 inh: MLL-AF4/AF9 protein interaction inhibition; AlphaScreen, biotin-AF4 peptide binding to FLAG-AF9; 0.47% of 350,000 active; AID 651704; P42568; inhibition, % at 10 µM;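 active = every replicate reaching a set inhibition limit, whatever the replicate mean, cut at about 25% in these data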;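 note: 0% = plate neutral control median and 100% = total signal loss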
# FGF22 binding: FGF22 (human) thermal shift binding | Q9HCT0 | recombinant FGF22 thermal shift, SYPRO orange fluorescence; percent of sucrose octasulfate shift, DMSO zero | activity (Tm shift, normalised), % at 9.99 µM | 1.5% of 340,000 active;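 active = mean Tm shift, scaled 0 neutral to 100 positive control, at about 1.3% or above, every replicate too, limit read from the data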
# PDI turbidity: blocks human protein disulfide isomerase activity | P07237 | inhibition, % at 10 µM | AID 588391 | 0.052% of 350,000 active | PDI insulin aggregation turbidity, A650, 90 min;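 active = mean inhibition across replicates of 30% or more, whatever share of single replicates reach that level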
# Target sequence (P07237 whole entry, looked up): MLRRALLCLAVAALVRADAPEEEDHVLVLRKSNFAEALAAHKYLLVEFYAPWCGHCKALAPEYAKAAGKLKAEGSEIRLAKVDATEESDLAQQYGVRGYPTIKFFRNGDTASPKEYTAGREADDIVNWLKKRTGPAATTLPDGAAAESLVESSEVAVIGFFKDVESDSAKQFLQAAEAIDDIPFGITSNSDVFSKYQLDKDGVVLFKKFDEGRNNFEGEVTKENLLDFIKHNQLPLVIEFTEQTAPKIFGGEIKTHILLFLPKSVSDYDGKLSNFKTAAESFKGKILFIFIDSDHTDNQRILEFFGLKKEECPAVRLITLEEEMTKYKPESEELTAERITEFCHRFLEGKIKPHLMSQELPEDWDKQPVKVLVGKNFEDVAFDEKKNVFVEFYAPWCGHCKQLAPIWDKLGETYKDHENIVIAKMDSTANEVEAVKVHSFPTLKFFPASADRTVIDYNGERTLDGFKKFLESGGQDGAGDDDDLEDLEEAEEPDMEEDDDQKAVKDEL
# An asterisk follows results filed as active; u = inconclusive; x = no result given; + = active, no number. Hits are enriched below; roughly 2.1% of the tested compounds scored in any of these assays.
SMILES,FN deposit inh,ARNT TACC3 PPI,ERp5 inh,AF4-AF9 inh,FGF22 binding,PDI turbidity
COc1cc(/C=C(\C#N)C(=O)c2ccc(O)c(O)c2)cc(I)c1O,-2,51*,0,1,0,4
COc1ccccc1C(O)c1ncc(-c2cccc3ccccc23)[nH]1 (stereo not given),2,x,6,12,43*,-4
COc1ccc(CCNC(=O)C(=O)NCC2OCCN2S(=O)(=O)c2ccc(OC)c(OC)c2)cc1OC (stereo not given),5,-1,-7,0,0,x
COc1ccccc1CNC(=O)C[C@H]1C=C[C@@H](NC(=O)CN(C)C)[C@H](CO)O1,x,7,2,-2,0,x
CC[C@H](C)[C@@H]1NC(=O)[C@@H](CC(C)C)NC(=O)[C@H](C(C)C)NC(=O)[C@H]2CSSC[C@H](NC1=O)C(=O)N2,34*,x,6,-3,0,x
COc1ccc(-c2ccc3c(c2)C2CC3CCN2C(=O)OCc2ccccc2)cc1 (stereo not given),+,-2,7,-2,1,8
CCC(=O)N1CCC2(CC1)CN(S(C)(=O)=O)[C@@H](CO)c1[nH]c3cc(OC)ccc3c12,x,x,x,3,0,x
CCC(=O)Oc1ccc(C(=O)Nc2ccccc2C(=O)NCC(C)C)cc1,x,-9,3,-2,0,15
Cc1ccc(S(=O)(=O)N(C)C[C@@H]2OCc3cn(nn3)CCCC(=O)N([C@@H](C)CO)C[C@@H]2C)cc1,4,-4,-3,-1,0,x
COc1ccccc1C(=O)NC(=O)CSc1ccc(C)c(C)c1,0,-4,-2,4,43*,4
COc1ccc(/C=N/Nc2cc(OC)ncn2)cc1,-1,0,4,3,0,1
CO[C@@H]1CN(C)C(=O)c2ccc(NC(=O)Nc3cc(F)ccc3F)cc2OC[C@H](C)N(C(=O)c2cnccn2)C[C@@H]1C,-1,7,-3,5,1,x
CO[C@@H]1CN(C)C(=O)c2ccc(NS(=O)(=O)c3ccc(C)cc3)cc2OC[C@@H](C)N(Cc2ccccn2)C[C@H]1C,5,+,0,5,1,x
Cc1cc(C)c(S(C)(=O)=O)c(NN)n1,0,-11,1,0,44*,-1
O=C(N/N=C/c1ccc(Cl)cc1)c1cc(-c2cccnc2)nc2ccccc12,-4,-11,0,-2,0,-1
CCCCCCSc1ccc([C@@H]2[C@H]3C(=O)N(C)C(=O)[C@H]3[C@]3(C(=O)OC)CCCCN23)cc1OC,31*,8,2,-4,0,-1
Fc1ccc(NC(=S)NCCN2CCOCC2)c(F)c1F,-9,5,0,0,43*,6
Cc1ccc(OCC(=O)N/N=C\c2ccc(O)c([N+](=O)[O-])c2)c([N+](=O)[O-])c1,1,x,1,-4,0,-2
NNC(=O)c1nc[nH]c1C(=O)Nc1ccccn1,11,48*,8,0,43*,-7
CS(=O)(=O)N(CC(=O)NCCSc1ccccn1)c1ccc(F)cc1,6,2,4,-2,43*,7
C[C@@H]1CCCCO[C@@H](CN(C)C(=O)CCC(F)(F)F)[C@@H](C)CN([C@@H](C)CO)C(=O)c2cc(NS(C)(=O)=O)ccc2O1,x,-9,-4,0,0,x
Nc1c(C(=O)OCC(=O)Nc2ccccc2Br)[nH]c(=O)[nH]c1=O,3,0,8,-3,0,7
OCCNc1nc(Nc2ccccc2Oc2ccccc2)nc(N2CCCC2)n1,-2,23*,3,5,0,0
O=C(C[C@H]1C[C@H](C(=O)N2CCCCC2)[C@@]2(CCc3ccccc3)c3[nH]c4cc(-c5ccco5)ccc4c3CCN2C1=O)NCCN1CCOCC1,10,4,0,26*,-1,-5
CCN1/C(=C2\C(=O)N(C)C(=S)N2C)C=Cc2ccccc21,-4,x,1,6,43*,3
SMILES,FN deposit inh,ARNT TACC3 PPI,ERp5 inh,AF4-AF9 inh,FGF22 binding,PDI turbidity
C[C@H]1CCCCO[C@H](CN(C)S(=O)(=O)c2ccccc2)[C@@H](C)CN([C@@H](C)CO)C(=O)c2cc(NS(C)(=O)=O)ccc2O1,x,0,0,-1,0,x
CNC[C@@H]1OCCCC[C@@H](C)Oc2ccc(NS(=O)(=O)c3ccc(OC)cc3)cc2C(=O)N([C@H](C)CO)C[C@H]1C,x,1,-1,2,0,x
Cc1cc(C)c(N(CC(=O)NC(C)(C)C)C(=O)CNC(=O)c2cccs2)c(C)c1,6,x,8,-1,0,6
Cn1ccc2c(-c3cccnc3)cc3c(c21)C1CCC3O1 (stereo not given),-8,x,12,0,0,x
CCC(=O)Nc1nc(C)c(-c2csc(Nc3cccc(C(=O)O)c3)n2)s1,-7,-4,1,-1,1,1
O=C(CSC1=NS(=O)(=O)c2cc(F)ccc2N1)Nc1ccc(F)cc1,x,-8,-3,-2,1.7*,-1
Cc1nn(C)c(Cl)c1/C=C/C(=O)O,-6,-14,-8,0,0,0
O=C(C[C@@H]1CC[C@@H](NC(=O)Nc2cc(F)ccc2F)[C@H](CO)O1)Nc1ccccc1,x,7,-3,-1,0,x
O=C(CN1CCC(C(=O)c2cccc(F)c2)CC1)NCc1cccs1,0,-1,2,0,43*,7
CCOc1cccc2sc(=NC(=O)c3ccco3)n(CC(=O)OC)c12,6,-1,-1,-5,0,8
O=C1Nc2cc(Cl)c(Cl)cc2N(O)N1c1cccc(Cl)c1,-2,-8,x,x,x,-4
CC1CCCN(C2=C(NS(=O)(=O)c3ccc(Br)cc3)C(=O)c3ccccc3C2=O)C1 (stereo not given),0,7,5,-8,0,3
CC1(C#CC[N+]2(C)CCCCC2)CCC2C(O1)c1ccccc1OC2(C)C (stereo not given),-13,-1,5,-6,44*,-1
C[C@@H]1CN([C@@H](C)CO)C(=O)c2cc(NC(=O)CCC(F)(F)F)ccc2O[C@H]1CN(C)C(=O)Nc1ccc(C(F)(F)F)cc1,x,-6,-2,0,0,x
CCOC(=O)/C(N=Nc1c(C)n(C)n(-c2ccccc2)c1=O)=C(/O)c1ccccc1,1,12,6,0,43*,-4
Cc1cc(-c2nn(-c3ccccc3F)cc2CNCCc2cnc[nH]2)c(C)s1,5,31,22,29*,0,3
COc1ccc(C2NCCc3cc(OC)c(OC)cc32)cc1OC (stereo not given),+,2,x,x,x,2
CCN(CC)CC(C)(C)C(=O)/C=C/c1ccc(/C=C/C(=O)C(C)(C)CN(CC)CC)cc1,46*,-6,2,-6,0,-7
Cc1c(N=N/C(C(=O)Nc2ccccc2)=C(/O)c2ccccc2)c(=O)n(-c2ccccc2)n1C,3,-5,-4,u,0,3

# High-throughput results deposited in PubChem BioAssay by Broad Institute.
